According to ChEMBL document CHEMBL1649125, “Efficacy of the novel diamidine compound 2,5-Bis(4-amidinophenyl)- furan-bis-O-Methlylamidoxime (Pafuramidine, DB289) against Trypanosoma brucei rhodesiense infection in vervet monkeys after oral administration” (2009):
Activity calls are given as the source filed them. The rule behind the calls is not given here.

What was measured:
[1] = tested on: Trypanosoma brucei rhodesiense; test: Antimicrobial activity against Trypanosoma brucei rhodesiense infected in vervet monkeys assessed as cure from infection at 3 mg/kg, po administered on day 7 post infection for 5 days; type: functional, organism-based; set-up: dose 3 mg/kg
Method in brief: (§1)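 Vervet monkeys (n=3 per group), infected with T. b. rhodesiense KETRI 2537. Dosed by oral gavage with a suspension once daily for 5 consecutive days from day 7 p.i. Cure meant no trypanosomes over 180 days p.t. in blood (wet film, HCT) or CSF (hemocytometer, centrifugation), with mouse subinoculation of negative samples.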

[2] = tested on: Trypanosoma brucei rhodesiense; test: Antitrypanosomal activity against Trypanosoma brucei rhodesiense infected in vervet monkey 463 assessed as time to detect parasitemia at 1 mg/kg, po administered on day 7 post infection for 5 days; type: functional
Method in brief: (§2)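 Parasitemia was monitored from 3 days p.i. in ear-prick or inguinal venous blood. Methods were wet-film microscopy (detection limit 10^5 trypanosomes/ml) and hematocrit centrifugation technique (detection limit 10^3 trypanosomes/ml). Drug was given once daily by oral gavage: 5 days from day 7 p.i., or 10 days from day 28 p.i.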

[3] = tested on: Trypanosoma brucei rhodesiense; test: Antitrypanosomal activity against Trypanosoma brucei rhodesiense infected in vervet monkey 485 assessed as time to detect CSF parasitosis at 1 mg/kg, po administered on day 7 post infection for 5 days measured after 7 to 14 days; type: functional
Method in brief: (§3)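 Trypanosomes and white cells in free-flowing CSF were counted by hemocytometer. Negative CSF was centrifuged and re-examined. Samples still negative were inoculated at 0.2 ml intraperitoneally into two mice each. Drug was given once daily by oral gavage: 5 days from day 7 p.i., or 10 days from day 28 p.i.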

[4] = tested on: Trypanosoma brucei rhodesiense; test: Antitrypanosomal activity against Trypanosoma brucei rhodesiense infected in vervet monkey 482 assessed as time to detect parasitemia at 3 mg/kg, po administered on day 7 post infection for 5 days; type: functional; method in brief: as §2
[5] = tested on: Trypanosoma brucei rhodesiense; test: Antitrypanosomal activity against Trypanosoma brucei rhodesiense infected in vervet monkey 482 assessed as time to detect CSF parasitosis at 3 mg/kg, po administered on day 7 post infection for 5 days measured after 14 to 21 days by microscopy; type: functional; method in brief: as §3
[6] = tested on: Trypanosoma brucei rhodesiense; test: Antitrypanosomal activity against Trypanosoma brucei rhodesiense infected in vervet monkey 468 assessed as cure from infection at 10 mg/kg, po administered on day 7 post infection for 5 days; type: functional, organism-based; set-up: dose 10 mg/kg; method in brief: as §1
[7] = tested on: Trypanosoma brucei rhodesiense; test: Antitrypanosomal activity against Trypanosoma brucei rhodesiense infected in vervet monkey 486 assessed as cure from infection at 10 mg/kg, po administered on day 7 post infection for 5 days; type: functional, organism-based; set-up: dose 10 mg/kg; method in brief: as §1
[8] = tested on: Trypanosoma brucei rhodesiense; test: Antitrypanosomal activity against Trypanosoma brucei rhodesiense infected in vervet monkey assessed as body weight change at 3 mg/kg, po administered on day 7 post infection for 5 days measured on day 28 post treatment; type: functional
Method in brief: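 Body weight change is given as percent of the mean preinfection weight (n=3 per group). It was recorded at day 0 p.t., day 28 p.t. and end point. Oral gavage was once daily: 5 days from day 7 p.i., or 10 days from day 28 p.i.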

[9] = tested on: Trypanosoma brucei rhodesiense; test: Antitrypanosomal activity against Trypanosoma brucei rhodesiense infected in vervet monkey assessed as change in packed cell volume at 10 mg/kg, po administered on day 7 post infection for 5 days measured on day 28 post treatment; type: functional
Method in brief: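 Vervet monkeys, three per group, were infected intravenously with T. b. rhodesiense KETRI 2537. From day 7 p.i., a drug suspension was given by oral gavage once daily for 5 consecutive days. Packed cell volume was expressed as % change from the group's mean preinfection value. PCV was read at day 0 p.t., day 28 p.t. and endpoint, with follow-up to 180 days p.t.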

For `CONC(=N)c1ccc(-c2ccc(-c3ccc(C(=N)NOC)cc3)o2)cc1` [PAFURAMIDINE], the Activity [1] was “Active”, the Time [2] was 7 days and the Time [3] was 14 days. The Time [4] was 55 days, the Time [5] was 21 days and the Time [6] was “Active”. The Time [7] was “Active”, the Activity [8] was -6.6% and the Activity [9] was -1.6%.
